{
  "source": "ChEMBL document CHEMBL2406994",
  "about": "“Novel triple reuptake inhibitors with low risk of CAD associated liabilities: design, synthesis and biological activities of 4-[(1S)-1-(3,4-dichlorophenyl)-2-methoxyethyl]piperidine and related compounds” (Bioorg Med Chem, 2013)",
  "data": [
    {"target": "CYP2D6 (Homo sapiens, UniProt P10635)", "sequence (P10635 whole entry)": "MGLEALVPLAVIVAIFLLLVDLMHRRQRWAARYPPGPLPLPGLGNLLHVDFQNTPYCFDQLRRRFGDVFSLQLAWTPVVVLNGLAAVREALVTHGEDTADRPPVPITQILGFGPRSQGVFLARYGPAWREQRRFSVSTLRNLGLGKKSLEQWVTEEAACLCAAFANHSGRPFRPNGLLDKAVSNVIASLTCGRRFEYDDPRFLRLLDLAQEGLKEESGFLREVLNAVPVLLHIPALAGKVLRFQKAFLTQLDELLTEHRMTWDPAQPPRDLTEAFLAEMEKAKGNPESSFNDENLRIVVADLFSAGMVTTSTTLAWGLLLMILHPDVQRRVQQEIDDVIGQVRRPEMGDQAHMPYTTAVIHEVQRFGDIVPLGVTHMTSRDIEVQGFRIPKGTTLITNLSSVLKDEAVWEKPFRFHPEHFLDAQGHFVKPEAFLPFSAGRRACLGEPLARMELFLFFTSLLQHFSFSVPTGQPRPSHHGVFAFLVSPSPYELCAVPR", "assay": "Inhibition of CYP2D6 (unknown origin) assessed as 1'-hydroxybufuralol production at 10 uM after 20 mins by LC/MS/MS analysis relative to control", "format": "ADME", "conditions": "probe bufuralol (measured as 1'-hydroxybufuralol production)", "procedure,_shortened": "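10 µmol/L bufuralol incubated with 2 nmol/L CYP2D6 from insect cells expressing the enzyme, with 10 µmol/L test compound, for 20 min at 37 °C. 1'-hydroxybufuralol quantified by LC/MS/MS. Expressed as % inhibition.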", "units": {"inhibition at 20 min, 10 µM": "%"}, "values": [
      {"smiles": "CCCC(=O)C(c1ccc(Cl)c(Cl)c1)C1CCNCC1", "note": "(racemic)", "inhibition at 20 min, 10 µM": 20},
      {"smiles": "COCC(c1ccc2ccccc2c1)C1CCNCC1", "note": "(racemic)", "inhibition at 20 min, 10 µM": 22},
      {"smiles": "COCC(c1cccc(Cl)c1)C1CCNCC1", "note": "(racemic)", "inhibition at 20 min, 10 µM": 2},
      {"smiles": "COCC(c1ccc(Cl)cc1)C1CCNCC1", "note": "(racemic)", "inhibition at 20 min, 10 µM": -2.8},
      {"smiles": "COCC(c1ccc(F)c(Cl)c1)C1CCNCC1", "note": "(racemic)", "inhibition at 20 min, 10 µM": -18},
      {"smiles": "CC(c1ccc(Cl)c(Cl)c1)C1CCNCC1.Cl", "note": "(racemic)", "inhibition at 20 min, 10 µM": 27},
      {"smiles": "OCC(c1ccc(Cl)c(Cl)c1)C1CCNCC1", "note": "(racemic)", "inhibition at 20 min, 10 µM": -1.5},
      {"smiles": "COCC(c1ccc(Cl)c(Cl)c1)C1CCNCC1.Cl", "note": "(racemic)", "inhibition at 20 min, 10 µM": 5.7},
      {"smiles": "CCOCC(c1ccc(Cl)c(Cl)c1)C1CCNCC1.Cl", "note": "(racemic)", "inhibition at 20 min, 10 µM": 44}
    ]},
    {"target": "Sodium-dependent serotonin transporter (Homo sapiens, UniProt P31645)", "sequence (P31645 whole entry)": "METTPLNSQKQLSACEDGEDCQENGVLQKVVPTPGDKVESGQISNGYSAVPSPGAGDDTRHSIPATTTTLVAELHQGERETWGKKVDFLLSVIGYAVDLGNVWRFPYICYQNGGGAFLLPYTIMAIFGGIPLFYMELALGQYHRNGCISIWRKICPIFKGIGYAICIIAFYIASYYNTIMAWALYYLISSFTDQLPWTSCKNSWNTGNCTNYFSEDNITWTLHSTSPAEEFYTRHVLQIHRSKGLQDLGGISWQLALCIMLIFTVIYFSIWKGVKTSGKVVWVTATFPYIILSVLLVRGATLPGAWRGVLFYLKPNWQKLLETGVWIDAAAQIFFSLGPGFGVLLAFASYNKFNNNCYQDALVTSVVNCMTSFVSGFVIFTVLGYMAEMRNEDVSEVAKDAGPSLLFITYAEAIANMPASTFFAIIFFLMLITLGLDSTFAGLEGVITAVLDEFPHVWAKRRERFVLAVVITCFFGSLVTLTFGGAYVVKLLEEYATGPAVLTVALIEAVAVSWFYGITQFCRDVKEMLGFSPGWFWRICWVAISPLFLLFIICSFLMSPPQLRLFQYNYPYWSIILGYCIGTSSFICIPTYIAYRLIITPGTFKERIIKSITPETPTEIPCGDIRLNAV", "assay": "Displacement of [3H]-hydroxytryptamine from human SERT expressed in CHO cells by TopCounting analysis", "format": "cell-based", "conditions": "not given", "procedure,_shortened": "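CHO cells stably expressing human SERT, plated overnight at 3 × 10⁵ cells/mL in HEPES-buffered saline with 0.5% BSA. Compound added, then [³H]-5-HT (200 nM diluted stock). Uptake stopped at 20 min with two PBS washes, then scintillation counting. Activity relative to 10 µM paroxetine.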", "units": {"IC50": "µM"}, "values": [
      {"smiles": "CCCC(=O)C(c1ccc(Cl)c(Cl)c1)C1CCNCC1", "note": "(racemic)", "IC50": 0.037},
      {"smiles": "COCC(c1ccc2ccccc2c1)C1CCNCC1", "note": "(racemic)", "IC50": 0.0021},
      {"smiles": "COCC(c1cccc(Cl)c1)C1CCNCC1", "note": "(racemic)", "IC50": 0.18},
      {"smiles": "COCC(c1ccc(Cl)cc1)C1CCNCC1", "note": "(racemic)", "IC50": 0.12},
      {"smiles": "COCC(c1ccc(F)c(Cl)c1)C1CCNCC1", "note": "(racemic)", "IC50": 0.032},
      {"smiles": "CC(c1ccc(Cl)c(Cl)c1)C1CCNCC1.Cl", "note": "(racemic)", "IC50": 0.012},
      {"smiles": "OCC(c1ccc(Cl)c(Cl)c1)C1CCNCC1", "note": "(racemic)", "IC50": 0.079},
      {"smiles": "COCC(c1ccc(Cl)c(Cl)c1)C1CCNCC1.Cl", "note": "(racemic)", "IC50": 0.011},
      {"smiles": "CCOCC(c1ccc(Cl)c(Cl)c1)C1CCNCC1.Cl", "note": "(racemic)", "IC50": 0.016}
    ]},
    {"target": "Sodium-dependent dopamine transporter (Homo sapiens, UniProt Q01959)", "sequence (Q01959 whole entry)": "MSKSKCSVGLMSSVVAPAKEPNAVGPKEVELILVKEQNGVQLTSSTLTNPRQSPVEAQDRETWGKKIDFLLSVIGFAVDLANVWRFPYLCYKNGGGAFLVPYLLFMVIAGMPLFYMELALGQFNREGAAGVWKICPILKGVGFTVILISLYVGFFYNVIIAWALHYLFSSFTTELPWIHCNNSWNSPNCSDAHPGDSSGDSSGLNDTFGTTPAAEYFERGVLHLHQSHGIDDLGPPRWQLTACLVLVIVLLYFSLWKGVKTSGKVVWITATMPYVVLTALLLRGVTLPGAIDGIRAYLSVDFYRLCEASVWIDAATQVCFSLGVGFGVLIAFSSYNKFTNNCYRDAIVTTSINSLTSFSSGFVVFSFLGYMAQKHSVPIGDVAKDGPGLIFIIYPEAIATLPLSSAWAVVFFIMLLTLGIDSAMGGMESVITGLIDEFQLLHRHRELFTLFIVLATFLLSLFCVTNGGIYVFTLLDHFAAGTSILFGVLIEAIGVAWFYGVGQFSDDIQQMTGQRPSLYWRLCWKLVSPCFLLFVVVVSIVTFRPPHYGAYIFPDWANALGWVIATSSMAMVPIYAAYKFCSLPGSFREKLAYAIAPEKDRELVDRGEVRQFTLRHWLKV", "assay": "Displacement of [3H]-dopamine from human DAT expressed in CHO cells by TopCounting analysis", "format": "cell-based", "conditions": "not given", "procedure,_shortened": "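CHO cells stably expressing human DAT, plated overnight at 3 × 10⁵ cells/mL in HEPES-buffered saline with 0.5% BSA. Compound added, then [³H]-dopamine (200 nM diluted stock) with cold dopamine. Uptake for 60 min, two PBS washes, scintillation counting. Activity relative to 100 µM nomifensine as 100%. IC50 and 95% CI from n = 2.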", "units": {"IC50": "µM"}, "values": [
      {"smiles": "CCCC(=O)C(c1ccc(Cl)c(Cl)c1)C1CCNCC1", "note": "(racemic)", "IC50": 0.026},
      {"smiles": "COCC(c1ccc2ccccc2c1)C1CCNCC1", "note": "(racemic)", "IC50": 1.1},
      {"smiles": "COCC(c1cccc(Cl)c1)C1CCNCC1", "note": "(racemic)", "IC50": 2.6},
      {"smiles": "COCC(c1ccc(Cl)cc1)C1CCNCC1", "note": "(racemic)", "IC50": 1.7},
      {"smiles": "COCC(c1ccc(F)c(Cl)c1)C1CCNCC1", "note": "(racemic)", "IC50": 0.58},
      {"smiles": "CC(c1ccc(Cl)c(Cl)c1)C1CCNCC1.Cl", "note": "(racemic)", "IC50": 0.16},
      {"smiles": "OCC(c1ccc(Cl)c(Cl)c1)C1CCNCC1", "note": "(racemic)", "IC50": 2.4},
      {"smiles": "COCC(c1ccc(Cl)c(Cl)c1)C1CCNCC1.Cl", "note": "(racemic)", "IC50": 0.19},
      {"smiles": "CCOCC(c1ccc(Cl)c(Cl)c1)C1CCNCC1.Cl", "note": "(racemic)", "IC50": 0.17}
    ]},
    {"target": "Sodium-dependent noradrenaline transporter (Homo sapiens, UniProt P23975)", "sequence (P23975 whole entry)": "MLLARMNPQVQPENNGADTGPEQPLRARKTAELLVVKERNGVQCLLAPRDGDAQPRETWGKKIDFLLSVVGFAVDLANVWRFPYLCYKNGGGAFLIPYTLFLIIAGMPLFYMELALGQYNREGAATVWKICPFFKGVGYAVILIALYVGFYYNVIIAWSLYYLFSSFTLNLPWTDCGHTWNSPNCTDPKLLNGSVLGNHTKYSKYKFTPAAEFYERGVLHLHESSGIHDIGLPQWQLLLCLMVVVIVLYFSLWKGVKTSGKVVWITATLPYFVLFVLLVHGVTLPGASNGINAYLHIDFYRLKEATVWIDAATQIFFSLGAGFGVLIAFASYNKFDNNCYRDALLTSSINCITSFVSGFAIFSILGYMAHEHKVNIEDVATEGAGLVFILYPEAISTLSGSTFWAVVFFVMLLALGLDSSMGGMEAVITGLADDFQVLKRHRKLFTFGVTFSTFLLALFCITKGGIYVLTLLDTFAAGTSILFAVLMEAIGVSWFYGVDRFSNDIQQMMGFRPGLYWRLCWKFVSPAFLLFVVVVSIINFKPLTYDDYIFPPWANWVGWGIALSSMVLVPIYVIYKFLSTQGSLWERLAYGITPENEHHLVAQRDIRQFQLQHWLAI", "assay": "Displacement of [3H]-norepinephrine from human NET expressed in CHO cells by TopCounting analysis", "format": "cell-based", "conditions": "not given", "procedure,_shortened": "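CHO cells stably expressing human NET, plated overnight at 3 × 10⁵ cells/mL in HEPES-buffered saline with 0.5% BSA. Compound added, then [³H]-norepinephrine (200 nM diluted stock). Uptake stopped at 45 min with two PBS washes, then scintillation counting. IC50 and 95% CI from n = 2.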", "units": {"IC50": "µM"}, "values": [
      {"smiles": "CCCC(=O)C(c1ccc(Cl)c(Cl)c1)C1CCNCC1", "note": "(racemic)", "IC50": 0.022},
      {"smiles": "COCC(c1ccc2ccccc2c1)C1CCNCC1", "note": "(racemic)", "IC50": 0.036},
      {"smiles": "COCC(c1cccc(Cl)c1)C1CCNCC1", "note": "(racemic)", "IC50": 0.098},
      {"smiles": "COCC(c1ccc(Cl)cc1)C1CCNCC1", "note": "(racemic)", "IC50": 0.13},
      {"smiles": "COCC(c1ccc(F)c(Cl)c1)C1CCNCC1", "note": "(racemic)", "IC50": 0.07},
      {"smiles": "CC(c1ccc(Cl)c(Cl)c1)C1CCNCC1.Cl", "note": "(racemic)", "IC50": 0.025},
      {"smiles": "OCC(c1ccc(Cl)c(Cl)c1)C1CCNCC1", "note": "(racemic)", "IC50": 0.11},
      {"smiles": "COCC(c1ccc(Cl)c(Cl)c1)C1CCNCC1.Cl", "note": "(racemic)", "IC50": 0.014},
      {"smiles": "CCOCC(c1ccc(Cl)c(Cl)c1)C1CCNCC1.Cl", "note": "(racemic)", "IC50": 0.028}
    ]},
    {"target": "hERG (KCNH2) (Homo sapiens, UniProt Q12809)", "sequence (Q12809 whole entry)": "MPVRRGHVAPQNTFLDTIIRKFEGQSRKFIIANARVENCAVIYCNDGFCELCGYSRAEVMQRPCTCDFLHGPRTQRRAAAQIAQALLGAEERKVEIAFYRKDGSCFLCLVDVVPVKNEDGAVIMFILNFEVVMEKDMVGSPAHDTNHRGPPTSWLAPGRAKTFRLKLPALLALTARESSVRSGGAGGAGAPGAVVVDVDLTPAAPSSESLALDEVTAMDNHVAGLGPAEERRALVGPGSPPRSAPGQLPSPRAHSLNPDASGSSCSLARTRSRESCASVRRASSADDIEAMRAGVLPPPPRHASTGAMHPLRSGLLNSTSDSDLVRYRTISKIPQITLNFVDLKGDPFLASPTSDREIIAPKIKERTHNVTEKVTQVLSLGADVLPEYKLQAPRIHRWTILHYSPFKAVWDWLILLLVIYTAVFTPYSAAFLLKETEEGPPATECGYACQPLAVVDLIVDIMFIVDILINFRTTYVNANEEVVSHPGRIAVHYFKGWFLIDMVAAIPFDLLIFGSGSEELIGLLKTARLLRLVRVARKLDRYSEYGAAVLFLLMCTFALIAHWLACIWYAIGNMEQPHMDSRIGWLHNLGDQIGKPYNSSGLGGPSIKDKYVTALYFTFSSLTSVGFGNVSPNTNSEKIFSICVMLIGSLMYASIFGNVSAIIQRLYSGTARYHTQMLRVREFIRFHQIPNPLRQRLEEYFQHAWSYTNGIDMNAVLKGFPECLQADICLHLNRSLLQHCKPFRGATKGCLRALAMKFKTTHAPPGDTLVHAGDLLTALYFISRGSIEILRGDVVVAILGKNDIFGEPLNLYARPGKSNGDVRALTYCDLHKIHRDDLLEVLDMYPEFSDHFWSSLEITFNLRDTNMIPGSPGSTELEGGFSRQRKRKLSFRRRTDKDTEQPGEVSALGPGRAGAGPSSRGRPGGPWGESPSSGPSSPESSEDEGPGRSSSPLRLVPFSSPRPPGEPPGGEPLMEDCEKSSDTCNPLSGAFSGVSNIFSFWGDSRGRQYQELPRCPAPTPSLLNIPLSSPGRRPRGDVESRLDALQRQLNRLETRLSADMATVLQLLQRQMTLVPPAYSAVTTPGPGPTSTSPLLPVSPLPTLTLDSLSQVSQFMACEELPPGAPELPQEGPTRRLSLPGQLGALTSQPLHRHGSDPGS", "assay": "Inhibition of human ERG channel at 10 uM by ionworks assay relative to control", "conditions": "not given", "procedure,_shortened": "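hERG current measured on IonWorks Quattro with test compound at 10 µM. Expressed as % inhibition.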", "units": {"inhibition at 10 µM": "%"}, "values": [
      {"smiles": "CCCC(=O)C(c1ccc(Cl)c(Cl)c1)C1CCNCC1", "note": "(racemic)", "inhibition at 10 µM": 72},
      {"smiles": "COCC(c1ccc2ccccc2c1)C1CCNCC1", "note": "(racemic)", "inhibition at 10 µM": 38},
      {"smiles": "COCC(c1cccc(Cl)c1)C1CCNCC1", "note": "(racemic)", "inhibition at 10 µM": 23},
      {"smiles": "COCC(c1ccc(Cl)cc1)C1CCNCC1", "note": "(racemic)", "inhibition at 10 µM": 22},
      {"smiles": "COCC(c1ccc(F)c(Cl)c1)C1CCNCC1", "note": "(racemic)", "inhibition at 10 µM": 24},
      {"smiles": "CC(c1ccc(Cl)c(Cl)c1)C1CCNCC1.Cl", "note": "(racemic)", "inhibition at 10 µM": 72},
      {"smiles": "OCC(c1ccc(Cl)c(Cl)c1)C1CCNCC1", "note": "(racemic)", "inhibition at 10 µM": 12},
      {"smiles": "COCC(c1ccc(Cl)c(Cl)c1)C1CCNCC1.Cl", "note": "(racemic)", "inhibition at 10 µM": 42},
      {"smiles": "CCOCC(c1ccc(Cl)c(Cl)c1)C1CCNCC1.Cl", "note": "(racemic)", "inhibition at 10 µM": 89}
    ]},
    {"test_system": "Mus musculus", "assay": "Antidepressant activity in orally dosed ICR mouse after 60 mins by tail suspension test", "format": "functional", "conditions": "po, 1 h, read-out: MED", "procedure,_shortened": "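Male 7-week-old ICR mice, n = 11/group. Drug or vehicle (distilled water) given orally at 10 mL/kg; test run 60 min later. Mice hung by the tail from a strain-gauge hook, and immobility scored from load variation over a 10 min test. Average immobility ratio (%) per group; significance by parametric Williams' test, P < .025.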", "units": {"minimal effective dose": "mg/kg"}, "values": [
      {"smiles": "CC(c1ccc(Cl)c(Cl)c1)C1CCNCC1.Cl", "note": "(racemic)", "minimal effective dose": 3},
      {"smiles": "COCC(c1ccc(Cl)c(Cl)c1)C1CCNCC1.Cl", "note": "(racemic)", "minimal effective dose": 3},
      {"smiles": "CCOCC(c1ccc(Cl)c(Cl)c1)C1CCNCC1.Cl", "note": "(racemic)", "minimal effective dose": 3}
    ]}
  ]
}
